Only some compounds are listed: those with a hit (about 1.5% of all), similar ones and a draw of the others.
697 NFkB inh – lowers PMA/ionomycin-induced NF-kB signal in 697 B cells; 697 B-cell NF-kB luciferase reporter, 16 h; inhibition, % at 4 µM; 0.33% of 330,000 active; AID 435022; in the data active = inhibition above about 35%
GalR3 antagonist – blocks the human galanin receptor 3. O60755. HEK293 GalR3-CNG cAMP membrane potential fluorescence; galR3 body fused to GalR1 C-terminus. inhibition, % at 3 µM. 0.44% of 360,000 active. AID 651719;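 active = inhibition above the screen-wide average plus 3 SD, cut at about 13% in these data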;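 note: forskolin and galanin both at EC90 stimulate the cells; cAMP rise reported by CNG channel membrane potential dye signal; 0% = forskolin plus galanin with DMSO and 100% = forskolin alone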
NR2E3 ag-1 – agonists of human nuclear receptor NR2E3; Q9Y5X4; GST-NR2E3/biotin-RetCOR TR-FRET, 1536-well; inhibition of corepressor binding, % at 4.78 µM; 0.12% of 320,000 active;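 active = percent inhibition above the cutoff of mean plus 3 SD of all tested compounds, set per screening campaign, cut at about 20% in these data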;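 note: 0% = DMSO wells and 100% = biotin wells as full block of FRET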
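Assay system: NR2E3–RetCOR corepressor complex. Quantity: 1.35 nM GST-NR2E3. Buffer or medium: pH 7.5 Tris-based buffer. Reagent: biotinylated RetCOR corepressor at 7 nM final. Schedule: 5 h at 4 °C. Detection: TR-FRET, emission read at 617 and 671 nm. Replicates: one well per compound, singlicate testing.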
Jurkat NFkB inh – inhibitors of the PMA/ionomycin-induced NF-kB reporter in Jurkat cells | PMA/ionomycin-induced NF-kB luciferase reporter, luminescence | inhibition, % at 4 µM | 0.53% of 330,000 active | AID 435003; in the data active = inhibition above about 50%
NR2E3 ag-2 – activates human NR2E3 receptor; Q9Y5X4; CHO-S Gal4-NCOR/VP16-NR2E3 two-hybrid, luciferase; inhibition of corepressor binding, % at 3.98 µM; 0.35% of 360,000 active; AID 602229;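 active = inhibition above the mean of all tested compounds plus 3 SD, cut at about 70% in these data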;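 note: 0% = DMSO with NR2E3 transfected cells and 100% = cells lacking NR2E3 construct; higher means lower luciferase signal from less NR2E3 corepressor binding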
JMJD2C inh – inhibitors of human GASC-1 (JMJD2C) demethylase. GST-JMJD2C(1-420) H3K9me3 demethylation, DELFIA europium. inhibition, % at 2.35 µM. 0.069% of 330,000 active. AID 2099;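 active = more than half of a compound's replicate wells show inhibition beyond 50%, single wells judged on their own value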;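 note: signal counts dimethyl H3K9 product captured on neutravidin plate; 0% = median of DMSO wells and 100% = 0.3 times that DMSO median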
Target sequence (Q9H3R0 1-420 limits assumed): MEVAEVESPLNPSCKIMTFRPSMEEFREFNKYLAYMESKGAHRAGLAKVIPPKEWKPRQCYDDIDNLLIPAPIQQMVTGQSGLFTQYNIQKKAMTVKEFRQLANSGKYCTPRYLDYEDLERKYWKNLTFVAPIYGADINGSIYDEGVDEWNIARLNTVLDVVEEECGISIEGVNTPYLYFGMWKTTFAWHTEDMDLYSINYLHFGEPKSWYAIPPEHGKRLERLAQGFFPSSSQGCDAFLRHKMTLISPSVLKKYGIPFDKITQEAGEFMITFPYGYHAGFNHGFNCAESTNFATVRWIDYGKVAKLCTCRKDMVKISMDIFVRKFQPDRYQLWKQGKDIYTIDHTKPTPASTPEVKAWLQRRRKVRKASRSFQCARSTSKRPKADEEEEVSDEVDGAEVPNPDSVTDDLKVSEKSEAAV
Jurkat NFkB conf – lowers PMA/ionomycin-induced NF-kB signal in Jurkat cells. shares compounds with Jurkat NFkB inh. Jurkat NF-kB luciferase, 16 h. inhibition, % at 4 µM. 27% of 2,700 active. AID 435020;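 active = inhibition reaching about 45% at 4 µM in either replicate, limit read from the data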;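 note: plate controls were PMA/ionomycin stimulated DMSO wells for no effect and unstimulated DMSO wells for full effect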
* = called active by the depositor; . = no result shown.

SMILES	697 NFkB inh	GalR3 antagonist	NR2E3 ag-1	Jurkat NFkB inh	NR2E3 ag-2	JMJD2C inh	Jurkat NFkB conf
COC(=O)c1nn(-c2ccc3c(c2)CCN3C(C)=O)cc1O	10	-5	2	53*	-60	-1	67*
COCCNC(=O)C1(C)CCN(C(=O)c2sccc2C)C1 (stereo not drawn)	.	-8	.	.	-14	.	.
COc1ccc(OC)c(/C=N\NC(=O)c2ccc(-c3ccccc3)cc2)c1	21	-2	.	5	-41	3	.
O=C(C(=O)N1CCC(CNC(=O)c2ccccc2F)CC1)c1cc2ccccc2o1	.	-5	.	.	.	.	.
COc1ccc(NC(=O)c2nc(C)c(C3(C)CC(c4ccccc4)=NO3)s2)cc1 (stereo not drawn)	-14	0	0	55*	-27	-7	37
Cc1cc(NC(=O)C2CC(=O)N(c3ccccc3)C2)no1 (stereo not drawn)	-68	-1	3	25	-8	-4	.
c1ccc(-c2cn3c(n2)-c2ccccc2C3)cc1	-222	-5	2	-160	-111	-2	-147
Cc1ccc(C(=O)c2cc([N+](=O)[O-])ccc2N2CCCCC2)cc1C	-34	1	1	63*	1	-8	42
COc1cccc(C(=O)/C=C/Nc2cc(C)ccc2O)c1	-61	1	-6	67*	-132	5	-8
CC(=O)Nc1ccc(C(=O)N2CCCCC2c2cc(C(=O)NCc3cccnc3)no2)cc1 (stereo not drawn)	.	-5	.	.	-4	.	.
CC1CCN(C(=O)CN2C(=O)NC(C)(c3ccc4ccccc4c3)C2=O)CC1 (stereo not drawn)	11	-2	.	59*	4	-4	35
CCCC(=O)Nc1nc2ccc(S(=O)(=O)N3CCCCC3)cc2s1	-49	-2	-3	52*	-7	-14	49
CN(c1ccc(OCC(=O)NC2CCC(O)CC2)cc1)S(=O)(=O)c1ccc(Cl)cc1 (stereo not drawn)	17	3	.	10	-52	-2	.
O=C(Cc1ccccc1)N1CCCC(c2nc(-c3ccc(S(=O)(=O)N4CCCC4)cc3)no2)C1 (stereo not drawn)	21	-8	-1	5	-16	7	.
Cc1cc(NC(=O)c2ccccc2F)cc(C)c1OCC(=O)N1CCOCC1	15	-1	-5	7	-6	20	.
C[C@H]1CN([C@@H](C)CO)C(=O)CCCn2nncc2CO[C@@H]1CN(C)S(=O)(=O)c1cccs1	.	-2	.	.	.	.	.
C[C@@H]1CNC(=O)c2c(C(=O)N(C)Cc3ccccc3)ncn21	.	-7	.	.	.	.	.
COc1cc(NC(=O)c2csc(N)n2)cc(C(=O)Nc2cccc(C(F)(F)F)c2)c1	-33	-5	-2	64*	-46	3	-1
CCOC(=O)c1c(N)sc(C(N)=O)c1C	18	-1	-1	8	-2	0	.
COc1ccc(C=NN(C)C(=O)Nc2cccc(Cl)c2)cc1OC	.	-6	.	.	.	.	.
CNC[C@H](CC1CCCCC1)NC[C@H](Cc1ccccc1)NCCC12CC3CC(CC(C3)C1)C2	21	-3	-2	91*	10	-9	45
Oc1ccc(CCc2ccccn2)cc1	.	0	.	.	-29	.	.
O=C1NC[C@@H](CCCCN2CCN(CCC3CCCCC3)C(=O)C2=O)N(CC2CCCCC2)C1=O	.	-4	.	.	-13	.	.
O=C1c2cccc(-c3ccc(C(F)(F)F)cc3)c2C2CC=CCN12 (stereo not drawn)	.	-6	.	.	24	.	.
COc1ccccc1Oc1ccc(-c2cnc3ccccc3n2)cc1[N+](=O)[O-]	-70	-7	3	59*	-10	54	-3
CCC(=O)N1CCCc2cc(S(=O)(=O)N3CCN(c4ncccn4)CC3)ccc21	-12	.	0	-7	-7	-16	.
O=C(NCCS(=O)(=O)N1CCN(c2ccc(F)cc2)CC1)C12CC3CC(CC(C3)C1)C2	16	0	5	1	22	-9	.

High-throughput results as filed in PubChem BioAssay.
